In ChEMBL document CHEMBL1138201, “Development and characterization of biphenylsulfonamides as novel inhibitors of bone resorption” (J Med Chem, 2006):
Calls of active or inactive are those of the source. No cut-off for these calls is given here.

Assays:
J774 = assay: Inhibition of mouse J774 cell survival by alamar blue viability assay; assay type: functional, cell-based
How it was run: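 J774 cells were seeded at 10⁴ per well in […] with 10% FCS and penicillin/streptomycin and grown overnight. Compounds were then added for 48 h. Alamar Blue was added for a further 3 h and viability was read as fluorescence (ex 530, em 590 nm). There were at least three independent experiments, n = 5 each, and IC₅₀ was fitted.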

Osteoclast [1] = assay: Inhibition of mouse osteoclast survival; assay type: functional, cell-based
How it was run: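 Mouse bone marrow from femora and tibiae was grown 3 days with 100 ng/mL M-CSF. Adherent cells were seeded on dentine slices (4 × 10⁴ cells/mL) with 100 ng/mL RANKL and 25 ng/mL M-CSF for 7 days. Compounds were present for 72 h from day 4. TRAcP-positive cells with ≥3 nuclei were counted as % of vehicle. Three experiments, n = 5 each.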

Homo sapiens [2] = species on record: Homo sapiens; assay: Inhibition of RANKL-activated NF-kappaB
Hepatocyte = assay: Effect on apoptosis of hepatocyte; assay type: functional, cell-based; conditions: Homo sapiens
Osteoclast [3] = assay: Apoptosis of osteoclast at 5 to 20 uM; assay type: functional, cell-based; conditions: Homo sapiens
Macrophage = assay: Apoptosis of macrophage at 5 to 20 uM; assay type: functional, cell-based; conditions: Homo sapiens
Homo sapiens [4] = species on record: Homo sapiens; assay: Inhibition of TNF-alpha-activated NF-kappaB
Osteoblast = assay: Effect on apoptosis of osteoblast; assay type: functional, cell-based; conditions: Homo sapiens
Mus musculus = assay: Inhibition of ovariectomy-induced bone loss in C57/BL6 mouse at 5 mg/kg/day, ip; assay type: functional, organism-based
How it was run: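 Nine-week-old female C57/BL6 mice were ovariectomized or sham-operated. Starting 2 days after surgery, they received 5 (mg/kg)/day intraperitoneally in corn oil for 21 days; controls received oil alone. The study ended on day 23. Bone at the right tibial metaphysis was measured by µCT at 5 µm resolution over 200 slices distal to the growth plate. Results are % change from sham, ±SEM, n = 6.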

Row | SMILES | IC50 (J774) [µM] | further results
1 | O=S(=O)(NCCCCCO)c1ccc(-c2ccc(O)cc2)cc1 | 21 | –
2 | COc1cc(S(=O)(=O)NCCCCCO)ccc1-c1ccc(F)cc1F | 33 | –
3 | CN(C)c1ccc(-c2ccc(S(=O)(=O)NCCCCCO)cc2)cc1 | 32 | –
4 | Cc1cccc(-c2ccc(S(=O)(=O)NCCCCO)cc2)c1 | 28 | –
5 | O=S(=O)(NCCCCCCO)c1ccc(-c2ccccc2)cc1 | 13 | –
6 | O=S(=O)(NCCCCO)c1ccc(-c2ccccc2C(F)(F)F)cc1 | 6 | –
7 | O=S(=O)(NCCCCO)c1ccc(-c2ccc(F)cc2)cc1 | 8 | –
8 | O=S(=O)(NCCCCO)c1ccc(-c2ccc(F)cc2F)c(C(F)(F)F)c1 | 0.7 | –
9 | COc1ccccc1-c1ccc(S(=O)(=O)NCCCCCO)cc1 | 31 | –
10 | O=S(=O)(NCCCCO)c1cccc(-c2ccc(C(F)(F)F)cc2)c1 | > 50 | –
11 | O=S(=O)(NCCCCCO)c1ccc(-c2ccc(Br)cc2)cc1 | 9 | –
12 | O=S(=O)(NCCCCCO)c1ccc(-c2ccc(Cl)cc2Cl)cc1 | 2.5 | –
13 | Cc1cc(S(=O)(=O)NCCCCO)ccc1-c1ccc(F)cc1 | 2.5 | –
14 | O=S(=O)(NCCCCO)c1ccccc1-c1ccc(F)cc1 | > 50 | –
15 | CSc1ccc(-c2ccc(S(=O)(=O)NCCCCO)cc2)cc1 | 35 | –
16 | O=S(=O)(NCCCCO)c1ccc(-c2ccc(C(F)(F)F)cc2)cc1 | 5 | –
17 | O=[N+]([O-])c1cccc(-c2ccc(S(=O)(=O)NCCCCO)cc2)c1 | 33 | –
18 | O=S(=O)(NCCCO)c1ccc(-c2ccccc2)cc1 | > 50 | –
19 | O=S(=O)(NCCCCO)c1ccc(-c2ccccc2)cc1C(F)(F)F | 4.5 | –
20 | O=S(=O)(NCCCCO)c1ccc(-c2ccc(Br)cc2)cc1 | 8 | –

Row | SMILES | IC50 (J774) [µM] | further results
21 | O=S(=O)(NCCCCCO)c1ccc(-c2ccccc2)cc1 | 18 | –
22 | O=C(OCCCCO)c1ccc(-c2ccccc2)cc1 | – | IC50 (Osteoclast [1]): 9 µM; Activity (Homo sapiens [2]): Active; IC50 (Hepatocyte): > 200 µM; Activity (Osteoclast [3]): Active; Activity (Macrophage): Active; Activity (Homo sapiens [4]): Active; IC50 (Osteoblast): > 100 µM
23 | O=S(=O)(NCCCCCO)c1ccc(-c2ccc(C(F)(F)F)cc2C(F)(F)F)cc1 | 2 | –
24 | O=S(=O)(NCCCCO)c1ccc(-c2ccc(OC(F)(F)F)cc2)cc1 | 8 | –
25 | Cc1cc(S(=O)(=O)NCCCCO)ccc1-c1ccc(F)cc1F | 0.8 | IC50 (Osteoclast [1]): 0.15 µM; Activity (Homo sapiens [2]): Active; Activity (Mus musculus): Active; Activity (Homo sapiens [4]): Active
26 | O=S(=O)(NCCCCO)c1ccc(-c2ccccc2)cc1 | 18 | IC50 (Osteoclast [1]): 8 µM; Activity (Homo sapiens [2]): Active; Activity (Homo sapiens [4]): Active
27 | O=S(=O)(NCCCCCO)c1ccc(-c2ccc(-c3ccccc3)cc2)cc1 | 33 | –
28 | O=S(=O)(NCCCCO)c1ccc(-c2ccc(C(F)(F)F)cc2)c(F)c1 | 5.5 | –
29 | O=S(=O)(NCCCCO)c1ccc(-c2ccc(Br)cc2F)cc1 | 3 | –
30 | O=S(=O)(NCCCCO)c1ccc(-c2ccc(C(F)(F)F)cc2)cc1F | 5 | –
31 | Nc1ccccc1-c1ccc(S(=O)(=O)NCCCCO)cc1 | 24 | –
32 | O=S(=O)(NCCCCCO)c1ccc(-c2ccc(F)cc2F)cc1 | 4.5 | –
33 | O=S(=O)(NCCCCCO)c1ccc(-c2ccc(F)c(F)c2)cc1 | 16 | –
34 | N#Cc1ccc(-c2ccc(S(=O)(=O)NCCCCCO)cc2)cc1 | 12 | –
35 | O=[N+]([O-])c1ccccc1-c1ccc(S(=O)(=O)NCCCCO)cc1 | 2 | –
36 | O=S(=O)(NCCCCO)c1ccc(-c2ccccc2I)cc1 | 5.5 | –
37 | O=C(O)c1ccc(-c2ccc(S(=O)(=O)NCCCCCO)cc2)cc1 | 33 | –
38 | Cc1ccc(-c2ccc(S(=O)(=O)NCCCCCO)cc2)cc1 | 13 | –
39 | CC(=O)c1ccc(-c2ccc(S(=O)(=O)NCCCCCO)cc2)cc1 | 11 | –
